Substitutions are numbered along the chain they refer to.
Key:
Format in all cases: cell-based, C. elegans
GluClβ A20′S = GluClβ A20′S (Caenorhabditis elegans, UniProt Q17328, A297S); test: two-electrode voltage clamp, Xenopus laevis oocytes; details: glutamate
How it was run: (§1)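 C. elegans GluClβ (mammalian codon-optimised) in pGEMhe, mutated by QuikChange; T7 mRNA. […] Voltage clamp at −60 mV in Ca-free ND96, pH 7.5. […] Peak currents taken from baseline, normalised, averaged per concentration, and fit to Hill equation (EC50, nH).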

GluClβ T10′A = target: T1, GluClβ T10′A (Caenorhabditis elegans, UniProt Q17328, T287A); test: two-electrode voltage clamp, Xenopus laevis oocytes
T1 sequence (Q17328 23-434 T287A): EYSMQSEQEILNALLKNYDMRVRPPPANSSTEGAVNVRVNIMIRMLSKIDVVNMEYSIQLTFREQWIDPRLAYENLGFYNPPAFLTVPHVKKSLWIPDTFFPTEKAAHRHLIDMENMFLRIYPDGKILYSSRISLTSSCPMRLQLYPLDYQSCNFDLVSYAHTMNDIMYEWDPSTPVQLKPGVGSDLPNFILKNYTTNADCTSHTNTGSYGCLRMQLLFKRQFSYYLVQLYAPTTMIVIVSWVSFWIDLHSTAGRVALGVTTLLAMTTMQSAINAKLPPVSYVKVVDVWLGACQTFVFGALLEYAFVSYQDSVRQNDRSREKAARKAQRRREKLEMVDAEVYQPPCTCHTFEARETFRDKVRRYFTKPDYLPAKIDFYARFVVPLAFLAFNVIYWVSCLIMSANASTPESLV

GluClβ A17′G = GluClβ A17′G (Caenorhabditis elegans, UniProt Q17328, A294G); test: two-electrode voltage clamp, Xenopus laevis oocytes; details: glutamate
How it was run: as §1

[1] = target: GluClβ with α signal peptide (no T6′S) (Caenorhabditis elegans, UniProt Q17328); test: two-electrode voltage clamp, Xenopus laevis oocytes; details: α signal peptide chimera vs wild type
[2] = tested on: GluClβ T6′S, Y206TAG OMe–Phe; test: two-electrode voltage clamp, Xenopus laevis oocytes, nonsense suppression; details: glutamate
GluClβ T6′S, Y206TAG Phe = target: T2, GluClβ T6′S, Y206TAG Phe (Caenorhabditis elegans, UniProt Q17328, T283S/Y232F); test: two-electrode voltage clamp, Xenopus laevis oocytes, nonsense suppression; details: glutamate
T2 sequence (Q17328 23-434 Y232F/T283S): T1 sequence (Q17328 23-434 T287A) with Y210F, T261S, A265T
How it was run: (§2)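 Site-specific TAG codon, read by 74mer THG73 tRNA ligated to dCA-acylated amino acid; NVOC removed by 5 min xenon-lamp irradiation just before injection. Oocytes coinjected with 37.5 ng mRNA plus ~1 μg/μL tRNA at 48 and 24 h pre-recording; unacylated 76mer tRNA served as read-through control.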

GluClβ T6′S, Q174A = GluClβ T6′S, Q174A (Caenorhabditis elegans, UniProt Q17328, Q200A/T283S); test: two-electrode voltage clamp, Xenopus laevis oocytes; details: glutamate
GluClβ T6′S, Y156F = GluClβ T6′S, Y156F (Caenorhabditis elegans, UniProt Q17328, T283S/Y182F); test: as above; details: glutamate
GluClβ T6′S, S126A/Y156F = GluClβ T6′S, S126A/Y156F (Caenorhabditis elegans, UniProt Q17328, S152A/T283S/Y182F); test: two-electrode voltage clamp, Xenopus laevis oocytes; details: glutamate
How it was run: as §1

GluClβ T6′S = GluClβ T6′S (Caenorhabditis elegans, UniProt Q17328, T283S); test: two-electrode voltage clamp, Xenopus laevis oocytes; details: glutamate
[3] = tested on: GluClβ with α signal peptide, T6′S, Y156TAG Cha; test: two-electrode voltage clamp, Xenopus laevis oocytes, nonsense suppression; details: glutamate
How it was run: as §2

GluClβ T6′S, Q174A/Y206F = target: T3, GluClβ T6′S, Q174A/Y206F (Caenorhabditis elegans, UniProt Q17328, Q200A/T283S/Y232F); test: two-electrode voltage clamp, Xenopus laevis oocytes
T3 sequence (Q17328 23-434 Q200A/Y232F/T283S): T1 sequence (Q17328 23-434 T287A) with Q178A, Y210F, T261S, A265T

[4] = tested on: GluClβ T6′S, Y206TAG Br–Phe; test: two-electrode voltage clamp, Xenopus laevis oocytes, nonsense suppression; details: glutamate
[5] = tested on: GluClβ with α signal peptide, T6′S, Y156TAG F2–Phe; test: as above; details: glutamate
[6] = tested on: GluClβ with α signal sequence, T6’S, Y206 F2-Phe (3,5-F2–Phe); test: two-electrode voltage clamp, Xenopus laevis oocytes, nonsense suppression; details: glutamate; no plateau at 100 mM
How it was run: as §2

Sequence of GluClβ T6′S, Y156F (Q17328 23-434 Y182F/T283S): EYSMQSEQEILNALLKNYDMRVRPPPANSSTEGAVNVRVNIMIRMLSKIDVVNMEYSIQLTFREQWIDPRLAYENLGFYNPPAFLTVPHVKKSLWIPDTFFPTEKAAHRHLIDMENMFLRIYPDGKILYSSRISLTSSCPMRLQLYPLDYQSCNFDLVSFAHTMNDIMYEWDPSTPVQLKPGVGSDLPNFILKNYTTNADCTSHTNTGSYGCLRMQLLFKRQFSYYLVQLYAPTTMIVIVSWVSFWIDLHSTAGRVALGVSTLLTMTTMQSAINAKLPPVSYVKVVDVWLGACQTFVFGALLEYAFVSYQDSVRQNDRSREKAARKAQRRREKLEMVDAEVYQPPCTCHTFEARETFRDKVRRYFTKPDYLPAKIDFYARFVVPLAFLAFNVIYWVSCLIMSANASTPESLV
Sequence of GluClβ T6′S, Q174A (Q17328 23-434 Q200A/T283S): as the sequence (Q17328 23-434 Y182F/T283S) above, with F160Y, Q178A counted along it
Sequence of GluClβ with α signal peptide (no T6′S) (Q17328 23-434): as the sequence (Q17328 23-434 Y182F/T283S) above, with F160Y, S261T counted along it
Sequence of GluClβ A20′S (Q17328 23-434 A297S): as the sequence (Q17328 23-434 Y182F/T283S) above, with F160Y, S261T, A275S counted along it
Sequence of GluClβ T6′S, S126A/Y156F (Q17328 23-434 S152A/Y182F/T283S): as the sequence (Q17328 23-434 Y182F/T283S) above, with S130A counted along it
Sequence of GluClβ A17′G (Q17328 23-434 A294G): as the sequence (Q17328 23-434 Y182F/T283S) above, with F160Y, S261T, A272G counted along it
Sequence of GluClβ T6′S (Q17328 23-434 T283S): as the sequence (Q17328 23-434 Y182F/T283S) above, with F160Y counted along it

What does the source list for `N[C@@H](CCC(=O)O)C(=O)O` [glutamate]?
EC50 (GluClβ A20′S): no response; EC50 (GluClβ T10′A; glutamate): 13 ± 1 µM; Hill (GluClβ T10′A; glutamate): 2.8 ± 0.1; Imax (GluClβ T10′A; glutamate): 2–28 μA; increase in receptor sensitivity (GluClβ T10′A; vs WT): 27 fold; EC50 (GluClβ A17′G): > 5000 µM; increase in EC50 [1]: < 3 fold; EC50 [2]: 560 ± 10 µM; Hill [2]: 1.8 ± 0.1; Imax [2]: 0.1–1.4 μA; EC50 (GluClβ T6′S, Y206TAG Phe): 160 ± 10 µM; Hill (GluClβ T6′S, Y206TAG Phe): 3.0 ± 0.2; Imax (GluClβ T6′S, Y206TAG Phe): 0.07–0.30 μA; EC50 (GluClβ T6′S, Q174A): 110 ± 10 µM; Hill (GluClβ T6′S, Q174A): 2.4 ± 0.2; EC50 (GluClβ T6′S, Y156F): 6400 ± 400 µM; Hill (GluClβ T6′S, Y156F): 1.6 ± 0.1; EC50 (GluClβ T6′S, S126A/Y156F): no response; Hill (GluClβ T6′S): 2.4 ± 0.3; EC50 [3]: no response; EC50 (GluClβ T6′S, Q174A/Y206F; glutamate): 920 ± 40 µM; Hill (GluClβ T6′S, Q174A/Y206F; glutamate): 2.2 ± 0.2; Ω (GluClβ T6′S, Q174A/Y206F; mutant cycle analysis Q174A, Y206F): 0.67; ΔΔG (GluClβ T6′S, Q174A/Y206F; mutant cycle analysis Q174A/Y206F): 0.23 kcal/mol; EC50 [4]: 980 ± 30 µM; Hill [4]: 2.5 ± 0.1; Imax [4]: 0.08–6 μA; EC50 [5]: 49000 ± 3000 µM; Hill [5]: 1.8 ± 0.1; Imax [5]: 0.2–4 μA; EC50 [6]: > 100000 µM

Source: publication PMC4201344 (ACS Chemical Biology, 2014)
